The source of these data is paper PMC3169012 (European journal of pharmacology, 2011).

Entries after “also recorded” stand apart in the source; their conditions may differ. Positions of bridges follow the written chain, without caps; N, C: chain ends. No end group written: not given here.

Assay [1] relates to HMC-1 cells. The settings on record: ref Ahamed et al., 2004, Ali et al., 2000; cited from earlier work.
A further assay relates to HA-tagged human MrgX2. Put plainly: Degranulation of RBL-2H3 cells stably expressing MrgX2. The format is cell-based. The conditions noted are these: RBL-2H3 expressing MrgX2; for degranulation: peptides 1 µM, compound 48/80 100 ng/ml or antigen DNP-BSA 30 ng/ml, 30 min, representative of 3 experiments. A digest of the protocol: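 RBL-2H3 cells were nucleofected with HA-tagged receptor plasmid, selected in G418 (1mg/ml) and sorted by anti-HA staining for equivalent expression. 5 × 10^4 cells were primed overnight with mouse anti-DNP IgE (1 µg/ml), washed and stimulated 30 min in 0.1% BSA buffer. Supernatant β-hexosaminidase was read with 1 mM p-nitrophenyl-N-acetyl-β-D-glucosamine (1.5 h, 37°C), stopped with carbonate buffer, A405, as percent of Triton X-100 lysate total.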

Assay [2] has as its system peripheral blood CD34^+ cell-derived mast cells. The conditions noted are these: ref Fukuoka et al., 2008, Lappalainen et al., 2007, Oskeritzian et al., 2005, Venkatesha et al., Woolhiser et al., 2004; cited from earlier work.
The test system of another assay is mast cell. The conditions noted are these: ref Hartmann et al., 1997; Nilsson et al., 1996; cited from earlier work.
The test system of assay [3] is bone marrow-derived mast cells. The conditions noted are these: ref Erdei et al., 2004, Soruri et al., 2008; cited from earlier work.
Assay [4] relates to LAD2 mast cells. Put plainly: Ca^2+ mobilization in LAD2 mast cells. The format is cell-based, human. The conditions noted are these: indo-1 AM, C3a 10 nM, E7 1 µM, representative of 3 experiments; for intracellular Ca^2+ mobilization: 355/410 nm, E7S 1 µM, compound 48/80 1 µg/ml. A digest of the protocol:
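LAD2 cells were kept in StemPro-34 with supplements, 2 mM L-glutamine, penicillin, streptomycin and 100 ng/ml SCF, hemi-depleted weekly. Cells at 0.2 × 10^6/ml were loaded with 1 µM indo-1 AM plus 1 µM pluronic F-127 for 30 min at room temperature, washed and resuspended in HEPES-buffered saline. C3a (10 nM) or test peptide (1 µM) was added at marked times. Fluorescence was read at excitation 355 nm and emission 410 nm.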

The subject of assay [5] is rat basophilic leukemia, RBL-2H3 cells. The conditions noted are these: ref Erdei et al., 2004, Soruri et al., 2008; cited from earlier work.
The subject of a further assay is HA-tagged human MrgX1. Put plainly: Degranulation of RBL-2H3 cells stably expressing MrgX1. The conditions noted are these: RBL-2H3 expressing MrgX1; for degranulation: peptides 1 µM, compound 48/80 100 ng/ml or antigen DNP-BSA 30 ng/ml, 30 min, representative of 3 experiments. Format: cell-based.
In assay [6] the test system is LAD2 mast cells. Put plainly: Degranulation. Format: cell-based, human. The conditions noted are these: 30 min, β-hexosaminidase release; for degranulation: different concentrations, 3 – 4 experiments. A digest of the protocol: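 LAD2 cells, kept in StemPro-34 with 100 ng/ml SCF, were seeded at 5 × 10^3 per well overnight with human IgE (1 µg/ml). After washing, they were exposed for 30 min to graded test-compound concentrations in buffer with 0.1% BSA. Released β-hexosaminidase was assayed with 1 mM p-nitrophenyl-N-acetyl-β-D-glucosamine (1.5 h, 37°C), stopped with 0.1 M Na2CO3/NaHCO3, and read at A405. Values are percent of the 0.1% Triton X-100 lysate total, mean ± S.E.M of 3–4 experiments.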

Assay [7] relates to HMC-1 cells. In words: Ca^2+ mobilization in HMC-1 cells. Format: cell-based, human. The conditions noted are these: representative of 3 experiments; for intracellular Ca^2+ mobilization: indo-1 AM, 355/410 nm, C3a 10 nM, E7 1 µM, E7S 1 µM, compound 48/80 1 µg/ml. In a few lines:
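HMC-1 cells were grown in IMDM with 10% FCS, 2 mM L-glutamine, penicillin and streptomycin. Cells at 1 × 10^6/ml were loaded with 1 µM indo-1 AM plus 1 µM pluronic F-127 for 30 min at room temperature, then washed and resuspended in HEPES-buffered saline. Stimuli were added sequentially at marked times: C3a 10 nM, test peptide 1 µM, test secretagogue 1 µg/ml. Fluorescence was read at excitation 355 nm and emission 410 nm.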

The conditions of assay [8]: ref Lu et al., 1984; cited from earlier work.
Assay [9] relates to CD34^+-derived human mast cells. In words: Degranulation. Format: cell-based. The settings on record: 30 min, E7 or E7S 1 µM, 3 – 4 experiments. A digest of the protocol:
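Primary mast cells were grown 7–10 weeks from human CD34+ progenitors in StemPro-34 with SCF and IL-6 (100 ng/ml each), plus IL-3 (30 ng/ml) in the first week only. Cells (5 × 10^3 per well) were primed overnight with human IgE (1 µg/ml), washed, and stimulated 30 min in 0.1% BSA buffer with test peptides at 100 nM or 1 µM. β-Hexosaminidase release was measured at 405 nm and expressed as percent of lysate total, mean ± S.E.M of 3–4 experiments.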

In assay [10] the test system is MrgX2. The settings on record: 2003, cited from earlier work; for structural requirement for MrgX2 activation: ref Robas et al.
Another assay deals with C5a receptor. The conditions noted are these: ref Subramanian, 2011; cited from earlier work.
The test system of assay [11] is MrgX2. The conditions noted are these: requires tryptophan and a positively charged residue; ref Subramanian, 2011; cited from earlier work.
Assay [12] deals with mock transfected RBL-2H3 cells. In words: Degranulation of mock transfected RBL-2H3 cells. Format: cell-based, rat. The conditions noted are these: C3a 100 nM, peptides 1 µM, compound 48/80 100 ng/ml or antigen DNP-BSA 30 ng/ml, 30 min, representative of 3 experiments. A digest of the protocol:
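Rat RBL-2H3 cells, grown in DMEM with 10% FBS and mock-transfected, were seeded at 5 × 10^4 per well and sensitised with anti-DNP IgE (1 µg/ml, 16 h). After washing, they were challenged 30 min in 0.1% BSA buffer with test agents or DNP-BSA antigen. Supernatant β-hexosaminidase was assayed with 1 mM p-nitrophenyl-N-acetyl-β-D-glucosamine (1.5 h, 37°C) at A405, relative to a 0.1% Triton X-100 lysate. Data are representative of 3 experiments.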

The test system of a further assay is MrgX1. The conditions noted are these: ref Lembo et al., 2002; Robas et al., 2003; cited from earlier work.
The test system of assay [13] is C3a receptor. The conditions noted are these: guinea pig ileum, C3a versus C5a; ref Ember et al., 1991; cited from earlier work.
A further assay has as its system guinea pig skin. The conditions noted are these: ref Ember et al., 1991; cited from earlier work.
Assay [14] deals with C3a receptor. The conditions noted are these: versus C3a receptor agonist peptide (C3aP), ref Ember et al., 1991; cited from earlier work.
In the next assay the test system is guinea pig platelet. The settings on record: ref Ember et al., 1991; cited from earlier work.

“C3a: purified human anaphylatoxin C3a, from Complement Technology”: the “Ca^2+ mobilization” value in the assay on HMC-1 cells [1] is reported as “responds to C3a for a transient Ca^2+ mobilization”. The “degranulation by C3a” value with HA-tagged human MrgX2 (C3a (1 µM) in text) and in the assay on HA-tagged human MrgX1 (C3a (1 µM) in text) was “did not activate RBL-2H3 cells expressing MrgX1 or MrgX2; also recorded: at concentrations up to 1 µM did not induce degranulation in cells expressing either human MrgX1 or MrgX2” in each case. Moreover, the degranulation entry in assay [2] was “induces degranulation”; in [3], “does not induce degranulation”; in [5] it was “does not induce degranulation”; in the assay with LAD2 mast cells [6] it was “induced Ca^2+ mobilization and degranulation in a differentiated human mast cell line, LAD2; also recorded: induced a dose-dependent degranulation of LAD2 mast cells”. Moreover, in the assay with mast cell, the “mast cell chemoattractant activity” value was “one of the most potent mast cell chemoattractants known”. The “intracellular Ca^2+ mobilization” value in the assay on LAD2 mast cells [4] is “induced Ca^2+ mobilization; also recorded: induced rapid Ca^2+ responses in LAD2 cells which peaked within seconds after stimulation”; in the assay on HMC-1 cells [7], “caused Ca^2+ mobilization in an immature mast cell line, HMC-1; also recorded: induced Ca^2+ mobilization of similar magnitude and duration in HMC-1 cells”. In the assay with LAD2 mast cells [4], the “duration/magnitude of Ca^2+ response, C3a versus E7” value was “markedly reduced”. Also, the “Ca^2+ response to C3a added after E7S or compound 48/80” value in the assay with HMC-1 cells [7] (C3a 10 nM as second stimulus) is “fully responsive to C3a”.

Regarding NYITELRRQHARASHLGLAR [C3aP], the “biological potency compared with natural C3a” value in assay [8] was “expresses biological potency equal to natural C3a”. The “degranulation of primary mast cells” value in assay [9] is on record as “these peptides induced degranulation in primary mast cells”. The degranulation entry with LAD2 mast cells [6] was “as with LAD2 cells, these peptides induced degranulation”.

In the case of cortistatin-17 [CST-17], in the assay on MrgX2 [10], the “structural requirement for MrgX2 activation” value is “both the N-terminal proline and the C-terminal lysine are required for MrgX2 activation”.

PMX-53: in the assay on C5a receptor, the C5a receptor antagonism entry is reported as “potent C5a receptor antagonist”. In the assay with MrgX2 [11], the “activation of human mast cells via MrgX2” value is recorded as “activates human mast cells via MrgX2”.

On to “antigen: antigen (DNP-BSA, 30 ng/ml) on anti-DNP specific IgE-primed cells”, for which the degranulation result (in [12]; in the assay with HA-tagged human MrgX2; with HA-tagged human MrgX1) was “responded to antigen for degranulation” each time.

Consider LRAGSRYKKWALKWG [E7S], for which the degranulation result in the assay on HA-tagged human MrgX2 is “responded to CST, E7, E7S and compound 48/80”; with LAD2 mast cells [6], “also induced mast cell degranulation in a dose-dependent manner”. Also, the “intracellular Ca^2+ mobilization” value in the assay on LAD2 mast cells [4] is “induced robust and sustained Ca^2+ responses in LAD2 mast cells”; in the assay on HMC-1 cells [7] it was “did not initiate Ca^2+ responses in this cell line”. Further, in [9], the “degranulation of primary mast cells” value is on record as “these peptides induced degranulation in primary mast cells”.

“Tyr-Gly-Gly-Phe-Met-Arg-Arg-Val-Gly-Arg-Pro-Glu-Trp-Trp-Met-Asp-Tyr-Gln-Lys-Arg-Tyr-Gly [BAM-22P, Bovine Adrenal Medulla Docosapeptide]”: the “ligand of MrgX1” value in the assay with MrgX1 was “Ligands for MrgX1 and MrgX2 have been identified”. For the same substance, the degranulation entry in the assay with HA-tagged human MrgX1 is “responded only to BAM-22P and compound 48/80 for degranulation”.

As to “Pro-[Cys-Lys-Asn-Phe-Phe-Trp-Lys-Thr-Phe-Ser-Ser-Cys]-Lys (disulfide) (PCKNFFWKTFSSCK; disulfide 2-13) [CST, Cortistatin-14]”, in the assay on HA-tagged human MrgX2, the degranulation entry is “responded to CST, E7, E7S and compound 48/80”. The “ligand of MrgX2” value in the assay on MrgX2 [10] (ref Lembo et al., 2002, Robas et al.) is “Ligands for MrgX1 and MrgX2 have been identified”. The “structural requirement for MrgX2 activation” value in the assay with MrgX2 [10] was “both the N-terminal proline and the C-terminal lysine are required for MrgX2 activation”.

As for WWGKKYRASKLGLAR [E7], the degranulation result in the assay with HA-tagged human MrgX2 was “activated RBL-2H3 cells expressing MrgX2; also recorded: responded to CST, E7, E7S and compound 48/80”; with LAD2 mast cells [6] it was “induced Ca^2+ mobilization and degranulation in a differentiated human mast cell line, LAD2; also recorded: induced a dose-dependent increase in degranulation in LAD2 mast cells”. The “cross-desensitization of ileum contraction” value in the assay with C3a receptor [13] is on record as “cross-desensitized the ability of C3a but not C5a to induce guinea pig ileum contraction”. In addition, the “intracellular Ca^2+ mobilization” value in the assay on LAD2 mast cells [4] is “induced Ca^2+ mobilization; also recorded: induced rapid Ca^2+ responses in LAD2 cells which peaked within seconds after stimulation”; in the assay on HMC-1 cells [7], “caused Ca^2+ mobilization in an immature mast cell line, HMC-1; also recorded: induced Ca^2+ mobilization of similar magnitude and duration in HMC-1 cells”. Moreover, in the assay on LAD2 mast cells [4], the “duration/magnitude of Ca^2+ response, C3a versus E7” value was “prominent and sustained response”. The “concentrations required to induce vascular permeability compared to C3aP” value in the assay on guinea pig skin is reported as “much lower concentrations of E7 were required to induce vascular permeability in guinea pig skin”. Moreover, the “potency relative to C3aP in guinea pigs” value with C3a receptor [14] is 12 –15 fold. In addition, the “degranulation of primary mast cells” value in assay [9] was “these peptides induced degranulation in primary mast cells”. The “potency for mast cell degranulation compared with C3a” value with LAD2 mast cells [6] was “its potency for mast cell degranulation was lower than that of C3a”. Moreover, the “increase in guinea pig platelet aggregation activity compared to C3aP” value in the assay on guinea pig platelet is reported as ~ 1500%.
